Publication PMC10092158 (The British Journal of Dermatology, 2022)
“Also recorded” adds a separate entry of the source.

Assays:
Type in all cases: in vivo, human
[1] = tested on: participants with mild‐to‐moderate AD
Outline: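 Adults and children with mild-to-moderate AD (IGA 2–3, 2–20% BSA, EASI 3–21) were randomized equally to eight arms for 6 weeks. QD arms were vehicle, 0·1% (1 mg g–1), 0·3%, 1·0% or 3·0% cream; BID arms were vehicle, 0·3% or 1%. Application was to all affected areas except hair-bearing scalp. Read-outs were POEM at weeks 1, 2 and 6 and weekly PP-NRS averages, analysed by ANCOVA or MMRM.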

[2] = tested on: participants with mild‐to‐moderate AD; test: Phase IIb study: safety and tolerability
Outline: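 Safety data came from randomized participants treated for 6 weeks with vehicle or cream (QD 0·1–3·0%, or BID 0·3%/1%). Measures were treatment-emergent adverse events coded by System Organ Class, discontinuations due to TEAEs, vital signs, laboratory tests (haematology, creatine kinase, liver function) and ECGs. All were summarized descriptively.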

[3] = Phase IIb study: plasma concentrations of brepocitinib; details: topical cream, all dose groups; lower limit of quantification 0·200 ng mL^–1
Outline: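 Blood was drawn pre-dose at baseline and at weeks 1, 2, 3, 4 and 6, each at the same interval after application, during 6 weeks of topical cream given QD (0·1–3·0%) or BID (0·3%, 1%). Plasma brepocitinib was quantified against an LLOQ of 0·200 ng mL–1 and summarized as median concentration per dose group.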

Cn1cc(Nc2nccc(N3C[C@H]4CC[C@@H](C3)N4C(=O)[C@@H]3CC3(F)F)n2)cn1 [brepocitinib]
Percentage change from baseline in EASI score compared with respective vehicle ([1]; 1% QD, 3% QD and 1% BID groups, week 1 and all subsequent time points): significantly greater percentage changes from baseline in EASI score
Onset of clinically relevant reductions in pruritus ([1]; 24 h after the first administration): as early as day 2
Change from baseline in POEM at week 6 vs. vehicle ([1]; all brepocitinib groups): significantly different from vehicle
Discontinued from study due to TEAE, participants ([2]; 0·1% QD (N = 37)): 2 (5·4) n (%)
Nasopharyngitis (TEAE), participants ([2]; 0·1% QD (N = 37)): 2 (5·4) n (%)
Severe TEAEs, participants ([2]; 0·1% QD (N = 37)): 0 n (%)
TEAEs, all causalities, participants ([2]; 0·1% QD (N = 37)): 17 (45·9) n (%)
Treatment‐emergent SAEs, participants ([2]; 0·1% QD (N = 37)): 0 n (%)
Worsening of AD (TEAE), participants ([2]; 0·1% QD (N = 37)): 3 (8·1) n (%)
Cases of creatine kinase elevation (≥ 2–3× the upper limit of normal) ([2]; 0·1% QD and 0·3% QD groups, not deemed treatment‐related): one participant each
Discontinued from study due to TEAE, participants ([2]; 0·3% BID (N = 36)): 1 (2·8) n (%)
Nasopharyngitis (TEAE), participants ([2]; 0·3% BID (N = 36)): 2 (5·6) n (%)
Severe TEAEs, participants ([2]; 0·3% BID (N = 36)): 1 (2·8) n (%)
TEAEs, all causalities, participants ([2]; 0·3% BID (N = 36)): 9 (25·0) n (%)
Treatment‐emergent SAEs, participants ([2]; 0·3% BID (N = 36)): 0 n (%)
Worsening of AD (TEAE), participants ([2]; 0·3% BID (N = 36)): 0 n (%)
Discontinued from study due to TEAE, participants ([2]; 0·3% QD (N = 36)): 1 (2·8) n (%)
Nasopharyngitis (TEAE), participants ([2]; 0·3% QD (N = 36)): 2 (5·6) n (%)
Severe TEAEs, participants ([2]; 0·3% QD (N = 36)): 0 n (%)
TEAEs, all causalities, participants ([2]; 0·3% QD (N = 36)): 11 (30·6) n (%)
Treatment‐emergent SAEs, participants ([2]; 0·3% QD (N = 36)): 0 n (%)
Worsening of AD (TEAE), participants ([2]; 0·3% QD (N = 36)): 1 (2·8) n (%)
Discontinued from study due to TEAE, participants ([2]; 1.0% QD (N = 37)): 2 (5·4) n (%)
Nasopharyngitis (TEAE), participants ([2]; 1.0% QD (N = 37)): 3 (8·1) n (%)
Severe TEAEs, participants ([2]; 1.0% QD (N = 37)): 0 n (%)
TEAEs, all causalities, participants ([2]; 1.0% QD (N = 37)): 12 (32·4) n (%)
Treatment‐emergent SAEs, participants ([2]; 1.0% QD (N = 37)): 0 n (%)
Worsening of AD (TEAE), participants ([2]; 1.0% QD (N = 37)): 0 n (%)
Discontinued from study due to TEAE, participants ([2]; 1·0% BID (N = 37)): 0 n (%)
Nasopharyngitis (TEAE), participants ([2]; 1·0% BID (N = 37)): 2 (5·4) n (%)
Severe TEAEs, participants ([2]; 1·0% BID (N = 37)): 0 n (%)
TEAEs, all causalities, participants ([2]; 1·0% BID (N = 37)): 14 (37·8) n (%)
Treatment‐emergent SAEs, participants ([2]; 1·0% BID (N = 37)): 0 n (%)
Worsening of AD (TEAE), participants ([2]; 1·0% BID (N = 37)): 2 (5·4) n (%)
Discontinued from study due to TEAE, participants ([2]; 3·0% QD (N = 36)): 2 (5·6) n (%)
Nasopharyngitis (TEAE), participants ([2]; 3·0% QD (N = 36)): 4 (11·1) n (%)
Severe TEAEs, participants ([2]; 3·0% QD (N = 36)): 0 n (%)
TEAEs, all causalities, participants ([2]; 3·0% QD (N = 36)): 10 (27·8) n (%)
Treatment‐emergent SAEs, participants ([2]; 3·0% QD (N = 36)): 0 n (%)
Worsening of AD (TEAE), participants ([2]; 3·0% QD (N = 36)): 1 (2·8) n (%)
Discontinuations due to TEAEs in SOC skin and subcutaneous tissue disorders ([2]; all brepocitinib groups together): 4 n
Trends in haemoglobin, platelet, lymphocyte or neutrophil counts or creatine kinase levels ([2]; all groups): no clinically significant trends
Serious AEs or deaths ([2]; all groups, 6 weeks treatment): no serious AEs or deaths; also recorded: no serious TEAEs or deaths
Plasma brepocitinib concentrations [3]: low and highly variable
